Source: ChEMBL document CHEMBL1127686, “Synthesis of selective non-Ca(2+)-mobilizing inhibitors of D-myo-inositol 1,4,5-trisphosphate 5-phosphatase” (J Med Chem, 1994)
“And” between values parts separate entries of the source, which are not always exact repeats. Identical values can stand only once. Each block holds one molecule with its values, some of them ahead of it.

Columns and labels:
[1] = Binding affinity for Inositol 1,4,5-trisphosphate kinase
Procedure, shortened: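 Crude rat brain Ins(1,4,5)P3 3-kinase; inhibition of [3H]Ins(1,4,5)P3 phosphorylation measured; Km for Ins(1,4,5)P3 0.6 μM; Ki determined by a previously described method.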

[2] = Tested for binding affinity against human erythrocyte 5-phosphatase
[3] = Competitive inhibition of Inositol 1,4,5-trisphosphate 5-phosphatase; set-up: species or system Homo sapiens
[4] = (§1) Competitive inhibition of human erythrocyte membrane Ins(1,4,5)P3 5-phosphatase
Procedure, shortened: (§2)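 Ins(1,4,5)P3 5-phosphatase from human erythrocyte membrane; Ki determined by a previously described method, taken as the mean of at least three experiments.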

[5] = Tested for binding affinity against Ins(1,4,5)-P3 5-phosphatase; set-up: species or system Homo sapiens
Homo sapiens [6] = species: Homo sapiens; assay: as §1; procedure, shortened: as §2
Homo sapiens [7] = species: Homo sapiens; assay: Tested for Ca+2 potency in human neuroblastoma cells; assay type: functional
Procedure, shortened: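 Ca2+ release from intracellular stores measured in electrically permeabilized human neuroblastoma cells; potency expressed as EC50.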

Compound: OC1C(O)C(OP(O)(O)=S)C(OP(O)(O)=S)C(O)C1OP(O)(O)=S (stereo in doubt; 24)
Ki [1]: 247 µM | Ki [2]: 0.3 µM

Ki [3]: 45 µM
Compound: O=P(O)(O)O[C@H]1[C@H](O)[C@@H](OP(=O)(O)O)[C@H](O)[C@@H](OP(=O)(O)O)[C@H]1O

Compound: OC1C(O)C(OP(O)(O)=S)C(OP(O)(O)=S)C(O)C1OP(O)(O)=S (stereo in doubt)
Ki [1]: 1.46 µM | Ki [4]: 1.7 µM

Compound: OC1C(O)C(OP(O)(O)=S)C(OP(O)(O)=S)C(O)C1OP(O)(O)=S (configuration not stated)
Ki [5]: 0.5 µM

Compound: OC1C(OP(O)(O)=S)C(O)C(OP(O)(O)=S)C(O)C1OP(O)(O)=S (configuration not stated)
Ki [5]: 0.43 µM

Km (Homo sapiens [6]): 40 µM | Ki [3]: 39 µM | Ki [2]: 124 µM | EC50 (Homo sapiens [7]): 0.12 µM
Compound: O=P(O)(O)O[C@@H]1[C@H](O)[C@H](O)[C@@H](OP(=O)(O)O)[C@H](OP(=O)(O)O)[C@H]1O [INS(1,4,5)P3]

Ki [2]: 350 µM and 978 µM
Compound: O=C(O)C(COP(=O)(O)O)OP(=O)(O)O (configuration not stated)
